For 2 molecules, Activity and Ratio results are on record in ChEMBL document CHEMBL4152350, “A new multifunctional hydroxytyrosol-clofibrate with hypolipidemic, antioxidant, and hepatoprotective effects” (Bioorg Med Chem Lett, 2018).

Active and inactive are the calls of the source. The rule behind the calls is not given here.

Data set [1] relates to Mus musculus. Nature of the data set: Hypolipidemic activity in Triton WR 1339-induced acute hyperlipidemic ICR mouse model assessed as decrease in plasma triglyceride levels at 240 umol/kg, ig for one week followed by Triton WR 1339 challenge on day 6 measured after 24 hrs. Further details: scale not given: the % may be the effect or the level left. In kind it is functional. In short, it runs like this:
(§1)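 Acute hyperlipidemia was induced with Triton WR 1339 in mice given 240 µmol/kg intragastrically for 7 days. Plasma TG and TC are expressed as percent reduction, and plasma MDA in nmol/mL. Data are mean ± SEM, n=8, compared against the blank and model groups.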

Data set [2] deals with Mus musculus. In words: Antioxidant activity in ICR mouse assessed as hepatic GSH to GSSG ratio at 240 umol/kg/day administered po for 2 months (reference value: 16.4 +/- 2.34). The data set is classed as functional. In short, it runs like this: (§2)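 Male ICR mice (20.0 ± 2.0 g) received 240 µmol/kg/day; normal controls got an equal volume of vehicle. Commercial kits measured serum SOD, CAT and MDA and hepatic GSH and GSSG, with the GSH/GSSG ratio calculated. Groups were compared with normal and CF groups.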

The subject of data set [3] is Mus musculus. Nature of the data set: Hepatoprotective activity in ICR mouse assessed as centrilobular hypertrophy at 240 umol/kg/day administered po for 2 months by histopathological analysis. The data set is classed as functional, organism-based. In short, it runs like this:
(§3)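 Liver slices from male ICR mice (20.0 ± 2.0 g) were examined histopathologically after 240 µmol/kg/day dosing; normal controls received the same volume of vehicle.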

Data set [4] has as its system Mus musculus. In words: Toxicity in ICR mouse assessed as body weight at 240 umol/kg/day administered po for 2 months (reference value: 36.8 +/- 0.70 g). The data set is classed as organism-based. The settings on record: in vivo.
Data set [5] relates to Mus musculus. Nature of the data set: Hepatoprotective activity in ICR mouse assessed as serum ALT levels at 240 umol/kg/day administered po for 2 months (reference value: 36.25 +/- 1.08 U/L). The data set is classed as functional.
Data set [6] relates to Mus musculus. Nature of the data set: Hepatoprotective activity in ICR mouse assessed as serum AST levels at 240 umol/kg/day administered po for 2 months (reference value: 107.25 +/- 2.77 U/L). The data set is classed as functional.
Data set [7] deals with Mus musculus. In words: Hypolipidemic activity in Triton WR 1339-induced acute hyperlipidemic ICR mouse model assessed as decrease in total cholesterol levels in plasma at 240 umol/kg, ig for one week followed by Triton WR 1339 challenge on day 6 measured after 24 hrs. In kind it is functional. The arrangement: scale not given: the % may be the effect or the level left. In outline: as §1

For data set [8], the system named is Mus musculus. Nature of the data set: Antioxidant activity in ICR mouse assessed as hepatic GSSG levels at 240 umol/kg/day administered po for 2 months (reference value: 2.91 +/- 0.31 microM). The data set is classed as functional. In outline: as §2
Data set [9] concerns Mus musculus. Nature of the data set: Antioxidant activity in ICR mouse assessed as serum CAT levels at 240 umol/kg/day administered po for 2 months (reference value: 2.83 +/- 0.22 U/ml). The data set is classed as functional. In short, it runs like this:
as §2

Data set [10] relates to Mus musculus. In words: Antioxidant activity in ICR mouse assessed as hepatic GSH levels at 240 umol/kg/day administered po for 2 months (reference value: 43.38 +/- 4.59 microM). In kind it is functional. In short, it runs like this: as §2
Data set [11] deals with Mus musculus. Nature of the data set: Hypolipidemic activity in Triton WR 1339-induced acute hyperlipidemic ICR mouse model assessed as decrease in malonaldehyde levels in plasma at 240 umol/kg, ig for one week followed by Triton WR 1339 challenge on day 6 measured after 24 hrs. In kind it is functional. The arrangement: scale not given: the % may be the effect or the level left. In short, it runs like this: as §1

Data set [12] has as its system Mus musculus. In words: Hepatoprotective activity in ICR mouse assessed as serum APK levels per 100 ml at 240 umol/kg/day administered po for 2 months (reference value: 20.02 +/- 0.61 U). The data set is classed as functional.
The nature of data set [13]: Antioxidant activity assessed as hydroxyl radical scavenging activity after 60 mins. The data set is classed as functional.
Data set [14] concerns Mus musculus. In words: Hepatoprotective activity in ICR mouse assessed as hypertrophy at 240 umol/kg/day administered po for 2 months by histopathological analysis. The data set is classed as functional, organism-based. In outline: as §3
Data set [15] in a line: Antioxidant activity assessed as DPPH radical scavenging activity after 30 mins. The data set is classed as functional. A general note: DPPH is a stable violet radical that fades when it is reduced.
For data set [16], the system named is Mus musculus. In words: Hepatoprotective activity in ICR mouse assessed as liver weight at 240 umol/kg/day administered po for 2 months (reference value: 1.49 +/- 0.42 g). The data set is classed as functional.
For data set [17], the system named is Mus musculus. Nature of the data set: Hepatoprotective activity in ICR mouse assessed as serum TBIL levels at 240 umol/kg/day administered po for 2 months (reference value: 0.63 +/- 0.09 microM). In kind it is functional.
Data set [18] has as its system Mus musculus. In words: Antioxidant activity in ICR mouse assessed as serum SOD levels at 240 umol/kg/day administered po for 2 months (reference value: 337.64 +/- 4.82 U/ml). The data set is classed as functional. In outline:
as §2

Data set [19] deals with Mus musculus. In words: Antioxidant activity in ICR mouse assessed as serum MDA levels at 240 umol/kg/day administered po for 2 months (reference value: 6 +/- 0.20 microM). In kind it is functional. In outline: as §2
The subject of data set [20] is Mus musculus. In words: Hepatoprotective activity in ICR mouse assessed as liver coefficient at 240 umol/kg/day administered po for 2 months (reference value: 40.50 +/- 0.71 mg/g). In kind it is functional.
Data set [21] has as its system Mus musculus. In words: Hepatoprotective activity in ICR mouse assessed as hepatocyte hyperplasia at 240 umol/kg/day administered po for 2 months by histopathological analysis. In kind it is functional, organism-based. In outline: as §3
The test system of data set [22] is Mus musculus. In words: Hepatoprotective activity in ICR mouse assessed as midzonal mitosis at 240 umol/kg/day administered po for 2 months by histopathological analysis. The data set is classed as functional, organism-based. In outline: as §3

Take `CCOC(=O)C(C)(C)Oc1ccc(Cl)cc1` [CLOFIBRATE]: the Activity amounted to 24% in the data set with Mus musculus [1]; 33.8 g in the data set on Mus musculus [4]; 63.13 U/L with Mus musculus [5]; 157.5 U/L with Mus musculus [6]; 23% in the data set on Mus musculus [7]; 6.24 µM with Mus musculus [8]. Further, the Activity was determined as 3.86 U/ml with Mus musculus [9]; 11.6 µM in the data set on Mus musculus [10]; 14% in the data set on Mus musculus [11]; 28.64 U in the data set on Mus musculus [12]; 1.77 g in the data set on Mus musculus [16]; 13.09 µM with Mus musculus [17]. The figures for the Activity with Mus musculus [18], with Mus musculus [19] and in the data set on Mus musculus [20] were 228.32 U/ml, 7.79 µM and 52.12 mg/g, respectively. The Ratio in the data set on Mus musculus [2] worked out at 2.1. For the same molecule, the outcome (in the data set on Mus musculus [3]; in data set [13]; with Mus musculus [14]; in data set [15]; in the data set on Mus musculus [21]; in the data set on Mus musculus [22]) was inactive.
Turning to `CC(C)(Oc1ccc(Cl)cc1)C(=O)OCCc1ccc(O)c(O)c1`, the Activity in the data set with Mus musculus [1] was determined as 30%; in the data set on Mus musculus [4], 33.4 g; in the data set on Mus musculus [5] it was 39.75 U/L; with Mus musculus [6] it was 121.37 U/L; with Mus musculus [7] it was 33%; in the data set on Mus musculus [8], 4.85 µM. In addition, the Activity stood at 2.04 U/ml in the data set with Mus musculus [9]; 22.87 µM in the data set with Mus musculus [10]; 29% in the data set on Mus musculus [11]; 17.57 U in the data set on Mus musculus [12]; 1.48 g with Mus musculus [16]; 0.95 µM in the data set with Mus musculus [17]. The Activity worked out at 275.2 U/ml in the data set on Mus musculus [18], 6.44 µM in the data set with Mus musculus [19] and 44.17 mg/g with Mus musculus [20]. Further, the Ratio with Mus musculus [2] worked out at 4.1. Besides, the result (in the data set with Mus musculus [3]; in data set [13]; in the data set on Mus musculus [14]; in [15]; with Mus musculus [21]; in the data set on Mus musculus [22]) was Active.
